Measurements from ChEMBL document CHEMBL5154665, “Design, synthesis, biochemical evaluation, radiolabeling and in vivo imaging with high affinity class-IIa histone deacetylase inhibitor for molecular imaging and targeted therapy” (Eur J Med Chem, 2022).

Experiments:
[1] = Inhibition of HDAC class 2b in human THP-1 cells using TFA-lysine as fluorogenic substrate by fluorescence microplate reader assay; type: cell-based
[2] = molecular target: Histone deacetylase 1 (Homo sapiens, UniProt Q13547); test: Inhibition of recombinant human HDAC1 using fluorogenic substrate by fluorescence microplate reader assay
Outline: (§1)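 Recombinant human HDAC isoforms were tested at 9 inhibitor dilutions in commercial fluorogenic enzyme kits, per the manufacturer's protocol. For class IIa enzymes, deacetylation of a TFA-lysine substrate lets trypsin release a fluorophore, read on a microplate reader. IC50 came from a nonlinear fit of % HDAC activity inhibition against compound concentration.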

[3] = molecular target: Histone deacetylase 5 (Homo sapiens, UniProt Q9UQL6); test: Inhibition of recombinant human HDAC5 using fluorogenic substrate by fluorescence microplate reader assay; outline: as §1
[4] = Inhibition of HDAC class 2b in human L3.6pl cells using TFA-lysine as fluorogenic substrate by fluorescence microplate reader assay; type: cell-based
[5] = molecular target: T1, Protein deacetylase HDAC6 (Homo sapiens, UniProt Q9UBN7); test: Inhibition of recombinant human HDAC6 using fluorogenic substrate by fluorescence microplate reader assay; outline: as §1
T1 sequence (Q9UBN7 whole entry): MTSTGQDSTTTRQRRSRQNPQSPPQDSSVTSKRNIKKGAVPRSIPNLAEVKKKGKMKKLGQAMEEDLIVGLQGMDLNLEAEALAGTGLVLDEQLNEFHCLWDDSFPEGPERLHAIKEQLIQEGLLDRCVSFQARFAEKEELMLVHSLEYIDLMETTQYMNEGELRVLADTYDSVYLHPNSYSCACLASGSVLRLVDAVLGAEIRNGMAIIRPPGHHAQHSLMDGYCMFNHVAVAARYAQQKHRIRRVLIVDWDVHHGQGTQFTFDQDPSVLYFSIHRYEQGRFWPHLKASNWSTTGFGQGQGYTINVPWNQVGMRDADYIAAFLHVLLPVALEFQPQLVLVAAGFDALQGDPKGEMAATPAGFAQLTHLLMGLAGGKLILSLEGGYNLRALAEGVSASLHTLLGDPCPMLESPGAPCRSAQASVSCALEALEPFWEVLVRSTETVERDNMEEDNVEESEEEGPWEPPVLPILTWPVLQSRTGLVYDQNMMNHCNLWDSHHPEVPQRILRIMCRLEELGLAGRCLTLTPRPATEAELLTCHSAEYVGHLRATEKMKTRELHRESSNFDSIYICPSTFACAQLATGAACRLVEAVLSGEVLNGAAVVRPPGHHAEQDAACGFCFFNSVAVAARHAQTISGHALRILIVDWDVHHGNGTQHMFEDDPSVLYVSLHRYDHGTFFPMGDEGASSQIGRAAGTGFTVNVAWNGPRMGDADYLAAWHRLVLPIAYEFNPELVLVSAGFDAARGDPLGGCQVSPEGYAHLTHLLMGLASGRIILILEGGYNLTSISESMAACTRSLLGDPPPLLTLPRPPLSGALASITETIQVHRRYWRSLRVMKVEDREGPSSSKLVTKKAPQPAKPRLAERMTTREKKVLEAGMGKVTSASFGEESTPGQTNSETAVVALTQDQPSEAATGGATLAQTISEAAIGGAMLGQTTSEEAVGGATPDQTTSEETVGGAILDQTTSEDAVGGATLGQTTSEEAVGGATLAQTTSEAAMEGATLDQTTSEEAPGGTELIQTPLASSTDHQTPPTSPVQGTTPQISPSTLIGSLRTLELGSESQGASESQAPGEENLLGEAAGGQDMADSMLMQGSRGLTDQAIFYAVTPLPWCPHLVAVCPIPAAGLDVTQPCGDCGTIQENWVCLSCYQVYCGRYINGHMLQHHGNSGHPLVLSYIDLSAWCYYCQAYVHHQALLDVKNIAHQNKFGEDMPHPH

[6] = molecular target: T2, Histone deacetylase 8 (Homo sapiens, UniProt Q9BY41); test: Inhibition of recombinant human HDAC8 using fluorogenic substrate by fluorescence microplate reader assay; outline: as §1
T2 sequence (Q9BY41 whole entry): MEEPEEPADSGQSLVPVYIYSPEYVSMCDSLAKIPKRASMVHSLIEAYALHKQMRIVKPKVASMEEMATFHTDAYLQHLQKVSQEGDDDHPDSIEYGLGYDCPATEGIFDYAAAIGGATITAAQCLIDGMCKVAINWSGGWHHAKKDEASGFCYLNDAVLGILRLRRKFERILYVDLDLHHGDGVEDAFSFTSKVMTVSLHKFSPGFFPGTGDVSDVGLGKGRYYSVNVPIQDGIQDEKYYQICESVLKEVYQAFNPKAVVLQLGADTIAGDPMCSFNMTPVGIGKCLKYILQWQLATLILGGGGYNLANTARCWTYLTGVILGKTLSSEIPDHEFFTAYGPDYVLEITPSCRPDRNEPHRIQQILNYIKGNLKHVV

[7] = Inhibition of HDAC class 2b in human HT-29 cells using Boc-Lys-Ac as substrate incubated for 3 hrs by microplate reader assay; type: cell-based; settings: HT-29, 3 h
[8] = Inhibition of HDAC class 2a in human L3.6pl cells using TFA-lysine as fluorogenic substrate by fluorescence microplate reader assay; type: cell-based
[9] = molecular target: T3, Polyamine deacetylase HDAC10 (Homo sapiens, UniProt Q969S8); test: Inhibition of recombinant human HDAC10 using fluorogenic substrate by fluorescence microplate reader assay; outline: as §1
T3 sequence (Q969S8 whole entry): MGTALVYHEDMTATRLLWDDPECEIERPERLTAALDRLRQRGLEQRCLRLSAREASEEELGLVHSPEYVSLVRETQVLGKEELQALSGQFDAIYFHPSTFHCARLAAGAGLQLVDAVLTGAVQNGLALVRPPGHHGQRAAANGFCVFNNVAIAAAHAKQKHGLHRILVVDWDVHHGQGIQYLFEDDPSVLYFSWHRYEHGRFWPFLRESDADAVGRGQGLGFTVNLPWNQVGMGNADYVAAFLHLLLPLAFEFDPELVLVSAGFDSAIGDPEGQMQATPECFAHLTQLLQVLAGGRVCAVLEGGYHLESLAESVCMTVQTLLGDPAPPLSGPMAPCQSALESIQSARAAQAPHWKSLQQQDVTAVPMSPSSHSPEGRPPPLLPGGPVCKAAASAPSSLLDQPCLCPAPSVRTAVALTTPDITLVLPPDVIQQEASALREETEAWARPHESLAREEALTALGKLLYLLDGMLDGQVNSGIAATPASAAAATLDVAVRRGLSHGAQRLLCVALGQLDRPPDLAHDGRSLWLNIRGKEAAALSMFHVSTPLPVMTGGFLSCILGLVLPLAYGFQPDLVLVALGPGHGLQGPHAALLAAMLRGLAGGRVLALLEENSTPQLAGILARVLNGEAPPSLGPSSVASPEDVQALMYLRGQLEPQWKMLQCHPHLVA

[10] = molecular target: Histone deacetylase 9 (Homo sapiens, UniProt Q9UKV0); test: Inhibition of recombinant human HDAC9 using fluorogenic substrate by fluorescence microplate reader assay; outline: as §1
[11] = molecular target: Class 1 histone deacetylase (Homo sapiens, UniProt Q13547+O15379+Q92769+Q9BY41); test: Inhibition of HDAC class 1 in human PANC-1 cells using TFA-lysine as fluorogenic substrate by fluorescence microplate reader assay; type: cell-based

Sequence of Histone deacetylase 5 (Q9UQL6 whole entry): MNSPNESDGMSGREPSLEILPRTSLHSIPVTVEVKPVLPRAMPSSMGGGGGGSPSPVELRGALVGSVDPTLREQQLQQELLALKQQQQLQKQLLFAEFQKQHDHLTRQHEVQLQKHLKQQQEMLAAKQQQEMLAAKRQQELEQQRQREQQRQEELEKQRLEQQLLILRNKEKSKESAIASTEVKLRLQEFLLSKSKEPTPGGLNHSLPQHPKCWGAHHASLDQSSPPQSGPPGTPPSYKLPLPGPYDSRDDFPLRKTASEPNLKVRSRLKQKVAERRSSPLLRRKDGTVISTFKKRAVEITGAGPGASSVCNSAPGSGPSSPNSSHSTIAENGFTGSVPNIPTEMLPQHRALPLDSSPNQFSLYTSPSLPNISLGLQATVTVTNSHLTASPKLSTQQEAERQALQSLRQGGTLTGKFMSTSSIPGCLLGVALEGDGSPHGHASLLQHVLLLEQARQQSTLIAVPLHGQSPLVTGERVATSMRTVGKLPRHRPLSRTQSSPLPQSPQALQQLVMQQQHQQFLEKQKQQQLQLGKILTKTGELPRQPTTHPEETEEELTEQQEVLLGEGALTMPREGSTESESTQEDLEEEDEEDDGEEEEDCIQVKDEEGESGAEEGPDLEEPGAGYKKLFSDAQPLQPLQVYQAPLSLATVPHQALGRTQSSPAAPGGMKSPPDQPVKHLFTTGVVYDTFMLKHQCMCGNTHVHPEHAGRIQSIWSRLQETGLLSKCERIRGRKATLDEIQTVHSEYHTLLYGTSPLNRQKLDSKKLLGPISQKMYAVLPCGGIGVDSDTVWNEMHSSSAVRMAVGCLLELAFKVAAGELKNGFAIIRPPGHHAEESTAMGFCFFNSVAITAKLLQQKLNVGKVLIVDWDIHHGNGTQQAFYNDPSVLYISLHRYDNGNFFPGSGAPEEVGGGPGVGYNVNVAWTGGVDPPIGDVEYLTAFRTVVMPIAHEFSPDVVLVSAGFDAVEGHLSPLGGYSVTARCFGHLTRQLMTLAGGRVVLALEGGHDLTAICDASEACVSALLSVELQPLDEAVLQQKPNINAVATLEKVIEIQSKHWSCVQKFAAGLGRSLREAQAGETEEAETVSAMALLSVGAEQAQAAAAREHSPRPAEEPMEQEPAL
Sequence of Histone deacetylase 9 (Q9UKV0 whole entry): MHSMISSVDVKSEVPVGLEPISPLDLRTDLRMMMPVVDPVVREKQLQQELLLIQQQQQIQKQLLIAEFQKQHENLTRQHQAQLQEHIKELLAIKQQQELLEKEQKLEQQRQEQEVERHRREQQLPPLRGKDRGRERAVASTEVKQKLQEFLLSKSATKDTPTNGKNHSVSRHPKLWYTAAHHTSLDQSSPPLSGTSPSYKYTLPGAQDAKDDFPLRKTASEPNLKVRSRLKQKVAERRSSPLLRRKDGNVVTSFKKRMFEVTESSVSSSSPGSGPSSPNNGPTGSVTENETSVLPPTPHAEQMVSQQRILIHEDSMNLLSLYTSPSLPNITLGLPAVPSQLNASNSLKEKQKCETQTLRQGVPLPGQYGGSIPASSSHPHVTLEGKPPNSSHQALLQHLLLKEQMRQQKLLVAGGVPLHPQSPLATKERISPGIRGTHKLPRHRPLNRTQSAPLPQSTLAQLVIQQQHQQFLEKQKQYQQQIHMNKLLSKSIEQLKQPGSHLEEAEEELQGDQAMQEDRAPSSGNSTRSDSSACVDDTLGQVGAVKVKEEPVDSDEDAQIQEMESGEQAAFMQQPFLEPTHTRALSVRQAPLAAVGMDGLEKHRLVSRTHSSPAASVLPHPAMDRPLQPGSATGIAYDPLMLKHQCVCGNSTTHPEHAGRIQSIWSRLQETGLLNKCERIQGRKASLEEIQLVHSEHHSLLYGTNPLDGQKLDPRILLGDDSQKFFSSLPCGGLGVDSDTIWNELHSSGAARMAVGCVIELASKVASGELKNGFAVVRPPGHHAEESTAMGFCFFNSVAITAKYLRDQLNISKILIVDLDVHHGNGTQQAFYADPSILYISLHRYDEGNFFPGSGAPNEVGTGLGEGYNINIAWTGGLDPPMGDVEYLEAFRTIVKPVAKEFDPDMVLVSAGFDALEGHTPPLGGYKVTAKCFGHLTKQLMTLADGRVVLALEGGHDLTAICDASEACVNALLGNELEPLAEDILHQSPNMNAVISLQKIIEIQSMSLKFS
Sequence of Histone deacetylase 1 (Q13547 whole entry, canonical isoform): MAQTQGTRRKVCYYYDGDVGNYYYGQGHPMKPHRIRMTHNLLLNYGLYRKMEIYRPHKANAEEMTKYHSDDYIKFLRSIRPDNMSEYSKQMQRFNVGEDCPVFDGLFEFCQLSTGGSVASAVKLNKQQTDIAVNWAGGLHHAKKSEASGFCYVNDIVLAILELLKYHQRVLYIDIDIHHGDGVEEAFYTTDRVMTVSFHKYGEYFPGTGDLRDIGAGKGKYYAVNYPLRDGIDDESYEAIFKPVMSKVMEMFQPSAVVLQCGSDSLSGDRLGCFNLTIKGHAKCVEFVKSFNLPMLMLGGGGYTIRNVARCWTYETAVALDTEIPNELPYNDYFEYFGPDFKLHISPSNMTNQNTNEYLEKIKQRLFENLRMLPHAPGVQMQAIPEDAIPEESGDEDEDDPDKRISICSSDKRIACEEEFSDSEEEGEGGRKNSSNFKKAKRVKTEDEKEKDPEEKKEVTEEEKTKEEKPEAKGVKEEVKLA

SMILES: CC(C)(CNC(=O)c1cccc(-c2noc(C(F)(F)F)n2)c1)c1coc(-c2ccccc2)n1
- IC50 [1]: > 5 µM
- IC50 [2]: > 5 µM
- IC50 [3]: 0.148 µM
- IC50 [4]: > 5 µM
- IC50 [5]: > 5 µM
- IC50 [6]: > 5 µM
- IC50 [7]: > 50 µM
- IC50 [8]: 0.893 µM
- IC50 [9]: > 5 µM
- IC50 [10]: 0.0024 µM
- IC50 [11]: > 5 µM
